Results: PMC7104901 (Diabetes Technology & Therapeutics, 2020)

Assays:
Type in all cases: in vivo, human
[1] = test system: subjects with type 1 diabetes; assay: Euglycemic clamp pharmacodynamics; conditions: for Clamp stopped prematurely due to BG reaching threshold (≥200 mg/dL for 30 min): number of subjects after 0.3 U/kg single dose; for GIR-AUC0–12h treatment ratio, point estimate (90% CI): 0.3 U/kg single dose, euglycemic clamp
Summary of the method: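 Randomized, double-blind, 3-period crossover in adult males with T1D; fasted single 0.3 U/kg subcutaneous dose after basal-insulin washout (≥48 h), glulisine stopped ≥10 min predose, BG stable ≥1 h without glucose. A Biostator tracked arterialized venous BG and GIR continuously for 12 h, calibrated every 30 min. Stopped early if BG exceeded 200 mg/dL without glucose for 30 min. Weight-standardized GIR-AUC0–12h given as ratio of geometric means (90% CI).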

[2] = Plasma insulin aspart pharmacokinetics after single subcutaneous dose; conditions: linear mixed effects model, 0.3 U/kg single dose
Summary of the method: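 Adults with type 1 diabetes, off basal insulin ≥48 h and fasted overnight, clamped at blood glucose 100 mg/dL before subcutaneous dosing. Plasma was separated within 20 min and stored at −60 to −80°C. Samples were assayed by LC-MS/MS (100–8000 pg/mL, LLOQ 100 pg/mL) and censored at any rescue insulin. AUCs used the log-linear trapezoidal rule. Log-parameters were analysed by mixed model and back-transformed with 90% CI.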

[3] = test system: subjects with type 1 diabetes; assay: Safety and tolerability; conditions: single 0.3 U/kg dose
Summary of the method: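 Adult males with T1D each got a fasted single subcutaneous 0.3 U/kg dose per period in a double-blind 3-period crossover under 12 h euglycemic clamp. Safety was assessed by 12-lead ECG, vital signs, routine laboratory tests, physical examination, adverse event reporting and injection-site reaction assessment. Treatment-emergent events were counted as subjects reporting per treatment.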

[4] = ratio of geometric means vs. NN-Asp-EU
[5] = ratio of geometric means vs. NN-Asp-US

Substance | Clamp stopped prematurely due to BG reaching threshold (≥200 mg/dL for 30 min) [1] | INS-AUCinf treatment ratio, point estimate (90% CI) [2, 4] | INS-AUClast treatment ratio, point estimate (90% CI) [2, 4] | INS-Cmax treatment ratio, point estimate (90% CI) [2, 4] | GIR-AUC0–12h treatment ratio, point estimate (90% CI) [1, 4] | INS-AUCinf treatment ratio, point estimate (90% CI) [2, 5] | INS-AUClast treatment ratio, point estimate (90% CI) [2, 5] | INS-Cmax treatment ratio, point estimate (90% CI) [2, 5] | GIR-AUC0–12h treatment ratio, point estimate (90% CI) [1, 5] | Tolerability [3]
insulin aspart [NN-Asp-EU] | 15 subjects | – | – | – | – | – | – | – | – | –
insulin aspart [NN-Asp-US] | 18 subjects | 1.00 (0.95–1.04) | 1.00 (0.95–1.05) | 1.04 (0.96–1.12) | 0.97 (0.90–1.05) | – | – | – | – | –
insulin aspart [SAR-Asp] | 17 subjects | 0.92 (0.88–0.96) | 0.93 (0.88–0.97) | 0.97 (0.90–1.05) | 0.96 (0.89–1.04) | 0.92 (0.88–0.96) | 0.93 (0.89–0.98) | 0.93 (0.87–1.01) | 0.99 (0.91–1.07) | well tolerated
